For series [1] the following is noted: for transfer across the placental barrier (maternal to fetal circuit): 5 µM added to maternal circuit, 360 min perfusion; for time to steady-state concentration: 5 µM in maternal circuit; for steady-state concentration, fetal side / steady-state concentration, maternal side: % of initially analyzed concentration in the maternal sample; for F perfusate (% found): fetal perfusate after 360 min; for F perfusate (% found) / M perfusate (% found): % of initial amount; for M perfusate (% found): maternal perfusate after 360 min.

Series [2] can be described thus: Perfusion system adherence test. It counts as in vitro ADME. The following applies: % of initially analyzed concentration, 360 min, 5 µM in PM, n = 3. Summed up:
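No placenta in the chamber; only the maternal circuit was run, for 360 min. Test compound was dissolved directly in perfusion medium at a final 5 µM and run on its own. Quantified by U(H)PLC-MS/MS and expressed as % of the initial maternal concentration. Three independent experiments, mean ± SD.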

Series [3] deals with placental tissue. Description: Viability and functionality of placental tissue during ex vivo perfusion. Set-up: species or system human. In outline:
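Ex vivo perfusion of human placental cotyledons with 100 mL medium per circuit. Fetal circuit gassed with 95% N2/5% CO2, maternal with 95% air/5% CO2. […] Glucose and lactate were measured by blood gas analyser at the start and end of perfusion; β-hCG and leptin by ELISA. Values were normalized to perfusion time and cotyledon weight; Brown-Forsythe/Welch ANOVA with Dunnett's T3.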

Series [4] in a line: Fraction unbound in placental homogenate. It counts as in vitro ADME, human. The following applies: for fraction unbound at 240 min, 2 µM: human, placental homogenate (5-fold diluted in PBS).
The nature of series [5]: Stability of compounds in PBS, perfusion medium and placental homogenate. It counts as in vitro ADME, human. The following applies: 360 min, 4 °C and 37 °C.
Series [6] deals with serotonin transporter. To be noted: expressed in murine S6 cells ref 23; cited from earlier work.
Series [7] concerns placental tissue. In words: Histopathological evaluation of perfused placental tissue. Set-up: species or system human. In outline: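 Human placental tissue after ex vivo perfusion: sections taken immediately afterwards from the perfused area, the non-perfused area and the transitional area. Fixed in 4% paraformaldehyde ≥24 h, paraffin-embedded, cut at 2–3 µm. Stained with H&E, plus a modified Gram stain (Braun-Brenn) to check for bacterial contamination. Scored for intravascular thrombi, cytotrophoblast vacuolization, hydropic villous changes and villous endothelium viability, compared against non-perfused tissue.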

In series [8] the test system is 5-HT 1A receptors. The following applies: expressed in human CHO cell membranes ref 22; cited from earlier work.
Series [9] has as its system noradrenaline transporter. The following applies: expressed in murine N1 cells ref 23; cited from earlier work.
The mark [10] stands for this setting: 5 µM, compared with antipyrine control perfusions.
Setting [11] is: perfused tissue, individual experiments 1-4.
Where [12] appears, read: perfused tissue, individual experiments 1-4, listed as Protopine.
The mark [13] stands for this setting: during 360 min, control perfusions.

Several values for one entry are separate records, joined by “and”; a condition that tells them apart may be missing. Equal entries are not always repeated. Where two headings read alike, the source gives them in different places.

Regarding `CN(C)CCCC1(c2ccc(F)cc2)OCc2cc(C#N)ccc21` (stereo not drawn) [citalopram], in series [1], the “transfer across the placental barrier (maternal to fetal circuit)” value (“transfer across the placental barrier” for short) was “crossed the human placental barrier”; the “time to steady-state concentration” value is “approximately 60 min”; the “steady-state concentration, fetal side” value is 11%; the “steady-state concentration, maternal side” value is 22%. Further, in series [1], the “F perfusate (% found)” value is on record as 6.4% and the “M perfusate (% found)” value stood at 11.4%. The “adherence to perfusion equipment (compound lost)” value (“adherence to perfusion equipment” below) in [2] is 48.4% and 48.4 ± 12.9%. Also, in series [3] (setting [10]), the “effect on placental viability and metabolic activity (glucose consumption, lactate production)” value is “did not impair placental viability and metabolic activity”. For the same compound, the fraction unbound at 240 min, 2 µM in series [4] is 0.21 ± 0.01.

protopine: in series [1], the “transfer across the placental barrier” value is “rapidly transferred from the maternal to the fetal circuit”; the “steady-state concentration, fetal side” value is about 20%; the “steady-state concentration, maternal side” value was “approximately 27%”; the “F perfusate (% found)” value worked out at 14.0%. In addition, the “M perfusate (% found)” value in series [1] is recorded as 23.1%. Also, in [1] (listed as Protopine), the “transfer across the placental barrier” value was “transferred from the maternal to the fetal circuit”. Further, the “fetal-maternal concentration ratio (FM ratio)” value in series [1] (after 360 min, antipyrine from control perfusions) came to 0.75. Moreover, the “Final recovery (% found)” value in series [1] (sum of fetal and maternal perfusates, sampling and system adherence, 360 min) is 71.4 ± 8.6%. Also, the “stability in PM” value in [5] is reported as “slightly less stable”. Also, the “adherence to perfusion equipment” value in series [2] is 20.4% and 20.4 ± 9.5%. In series [6], the “inhibition of serotonin transporter” value is on record as “inhibitor”. Also, in series [7] (overall assessment), the “damage of placental tissue (endothelium, vascular rupture, thrombi, trophoblast vacuolization)” value is given as “did not cause apparent damage of placental tissue”. Further, in [7] (setting [11]), the “Thrombi in vessels of stem villi” value amounted to 0% and the “Thrombi in villous vessels” value is 5%. In series [7] (setting [12]), the “Thrombi in villous vessels” value is 1% and 0%; the “Vacuolated trophoblast in villi” value was 0% and 20% and 1% (2×). Moreover, in [3] (setting [10]), the “effect on placental viability and metabolic activity (glucose consumption, lactate production)” value was “did not impair placental viability and metabolic activity”; the “effect on β-hCG and leptin production” value is “did not inhibit”. In addition, in [3] (5 µM, compared with antipyrine control perfusions, listed as Protopine), the “effect on placental viability and metabolic activity (glucose consumption, lactate production)” value is reported as “did not affect placental viability or functionality”. Further, in [8], the “ligand at 5-HT 1A receptors” value is “ligand at 5-HT 1A receptors”. The “Fraction unbound (fu,hom)” value in series [4] (placental homogenate vs PBS, 2 µM, 240 min, 37 °C, 3 donors) is on record as 0.48 ± 0.04. Moreover, the “inhibition of noradrenaline transporter” value in series [9] is “inhibitor”.

Regarding `CN1C(=O)CN=C(c2ccccc2)c2cc(Cl)ccc21` [diazepam], in series [1], the “transfer across the placental barrier” value is recorded as “crossed the human placental barrier”, the “time to steady-state concentration” value is “approximately 45 min” and the “M perfusate (% found)” value stood at 7.9%. Moreover, the “steady-state concentration (side not specified)” value in series [1] (% of initially analyzed concentration, slow decrease until 360 min) is listed as 24%. In [2], the “adherence to perfusion equipment” value was 54.8% and 54.8 ± 12.7%. For the same compound, the “effect on placental viability and metabolic activity (glucose consumption, lactate production)” value in [3] (setting [10]) was “did not impair placental viability and metabolic activity”.

Take `Cc1cc(=O)n(-c2ccccc2)n1C` [antipyrine]: in series [1], the “transfer across the placental barrier” value was “readily crossed the placental barrier”, the “time to steady-state concentration” value was “approximately 120 min”, the “F perfusate (% found)” value came out at 19.8% and the “M perfusate (% found)” value was determined as 22.0%. Besides, the “time to equilibrium between maternal and fetal circuits” value in series [1] (connectivity control in perfusions with protopine) lay in the range of 120 to 240 min. In addition, in series [2], the “adherence to perfusion equipment” value amounted to 7.4 ± 4.7%. In series [3] (control perfusions), this compound yielded a leptin production of 334.8 pg/g/min and a β-hCG production of 95.7 mU/g/min. In series [3] (setting [13]), this compound gave a lactate production of 0.27 µmol/g/min and a total glucose consumption of 0.39 µmol/g/min. In [4], this compound showed a fraction unbound at 240 min, 2 µM of 1.
